From ChEMBL document CHEMBL4390637, “Design, synthesis and biological evaluation of novel inhibitors against cyanobacterial pyruvate dehydrogenase multienzyme complex E1” (Bioorg Med Chem, 2019)

How the values were obtained:
[1] = Inhibition of Synechocystis sp. PCC6803 PDHC-E1 expressed in Escherichia coli BL-21 (DE3) using 6-DCIP and pyruvate incubated for 5 mins; set-up: species or system Synechocystis sp. PCC 6803
In short: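 Recombinant Cy-PDHc E1 (E. coli BL-21 (DE3) with GroEL/GroES chaperones, Ni-NTA purified) assayed by DCIP reduction in 50 mM K3PO4 pH 7.2, 0.375 mM DCIP, 0.1 mg/ml enzyme, 200 µM ThDP plus inhibitor, 5 min at 37 °C before saturating pyruvate; IC50 values as means ± SD, n = 3.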

Sus scrofa = species: Sus scrofa; experiment: Inhibition of porcine PDHc-E1 at 100 uM using MTT and phenazine methosulfate incubated for 3 mins relative to untreated control
In short: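 Porcine PDHc E1 activity followed by MTT reduction at 566 nm. Mix: 1.0 mM MgCl2, 0.2 mM ThDP, 0.5 mM MTT, 6.5 mM PMS, 50 mM K3PO4 pH 7.0, 0.75 mg/mL enzyme, compound at 100 μM final; 3 min at 37 °C, then 2 mM sodium pyruvate added to start; percent inhibition reported.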

[2] = tested on: Synechocystis sp. PCC 6803; experiment: Inhibition of Synechocystis sp. PCC6803 PDHC-E1 expressed in Escherichia coli BL-21 (DE3) at 100 uM using 6-DCIP and pyruvate incubated for 5 mins relative to untreated control
In short: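 His-tagged Cy-PDHc E1 co-expressed with GroEL/GroES in E. coli BL-21 (DE3), Ni-NTA purified. Mix: 50 mM K3PO4 pH 7.2, 0.375 mM DCIP, 0.1 mg/ml enzyme, 200 µM ThDP, compound 100 μM; preincubated 5 min at 37 °C, reaction started with saturating pyruvate; percent inhibition reported.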

Microcystis aeruginosa = experiment: Growth inhibition of Microcystis aeruginosa FACHB905 incubated for 7 days; assay type: functional, organism-based
In short: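 Cyanobacteria grown in BG11 medium at 28 °C on a 12 h light/12 h dark cycle for 7 days to logarithmic phase. A 1% inoculum was transferred into fresh medium containing compound at different concentrations and cultured 7 days. OD680 was read, then inhibition rate and EC50 were calculated. Values are means, n = 3.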

[3] = tested on: Synechocystis sp. PCC 6803; experiment: Growth inhibition of Synechocystis sp. PCC6803 incubated for 7 days; assay type: functional, organism-based
[4] = Microcystis aeruginosa, FACHB905, 168 h
[5] = Synechocystis sp. PCC 6803, 168 h

Compound | IC50 [1] | inhibition (Sus scrofa) | inhibition [2] | EC50 (Microcystis aeruginosa; [4]) | EC50 [3, 5] | EC50 (Microcystis aeruginosa) | EC50 [3]
Cc1ncc(Cn2cc(COC(=O)c3ccccc3)nn2)c(N)n1 | 3580 nM | 15.9% | 95.5% | 1170 nM | 1660 nM |  | 
Cc1ncc(Cn2nnc(COC(=O)c3ccc(F)cc3)c2I)c(N)n1 | 1610 nM | 15.3% | 95.4% | 780 nM | 840 nM |  | 
Cc1ncc(Cn2nnc(COC(=O)c3ccccc3Cl)c2I)c(N)n1 | 1480 nM | 9.5% | 98.9% | 900 nM | 1170 nM |  | 
Cc1ncc(Cn2nnc(COC(=O)c3ccc(Cl)cc3)c2I)c(N)n1 | 2350 nM |  | 95.6% | 1060 nM | 900 nM |  | 
Cc1ncc(Cn2nnc(COC(=O)c3cccc(Cl)c3)c2I)c(N)n1 | 1790 nM | 5.13% | 98.7% | 740 nM | 1160 nM |  | 
Cc1ncc(Cn2cc(COC(=O)c3cccc(Cl)c3)nn2)c(N)n1 | 3730 nM | 9.62% | 93.2% | 1290 nM | 1810 nM |  | 
Cc1ncc(Cn2cc(COc3ccc(F)cc3)nn2)c(N)n1 | > 100000 nM |  | 16.2% | > 100000 nM | > 100000 nM |  | 
Cc1ncc(Cn2cc(COc3ccc(Cl)cc3)nn2)c(N)n1 | > 100000 nM |  | 29.6% | > 100000 nM | > 100000 nM |  | 
CUPRIC SULFATE |  |  |  |  |  | 1770 nM | 1470 nM
Cc1ncc(Cn2nnc(COC(=O)c3ccccc3)c2I)c(N)n1 | 1940 nM | 21% | 96.5% | 990 nM | 1440 nM |  | 
Cc1ncc(Cn2nnc(COC(=O)c3ccc([N+](=O)[O-])cc3)c2I)c(N)n1 | 1690 nM | 10.4% | 99.2% | 950 nM | 1090 nM |  | 
Cc1ccc(C(=O)OCc2nnn(Cc3cnc(C)nc3N)c2I)cc1 | 1880 nM |  | 97.1% | 850 nM | 1140 nM |  | 
Cc1ncc(Cn2cc(COc3ccc([N+](=O)[O-])cc3)nn2)c(N)n1 | > 100000 nM |  | 8.64% | > 100000 nM | > 100000 nM |  | 
Cc1ncc(Cn2cc(COC(=O)c3ccc([N+](=O)[O-])cc3)nn2)c(N)n1 | 3570 nM | 13.5% | 95.7% | 1330 nM | 1640 nM |  | 
Cc1ncc(Cn2cc(COc3ccccc3)nn2)c(N)n1 | > 100000 nM |  | 19% | > 100000 nM | > 100000 nM |  | 
Cc1ncc(Cn2cc(COC(=O)c3ccc(Cl)cc3)nn2)c(N)n1 | 3550 nM |  | 94.2% | 1110 nM | 2250 nM |  | 
Cc1ncc(Cn2cc(COC(=O)c3ccc(F)cc3)nn2)c(N)n1 | 3880 nM | 17.8% | 99.5% | 1220 nM | 2110 nM |  | 
Cc1ncc(Cn2cc(COC(=O)c3ccccc3Cl)nn2)c(N)n1 | 3370 nM | 7.31% | 97.8% | 1430 nM | 2440 nM |  | 
Cc1ccc(C(=O)OCc2cn(Cc3cnc(C)nc3N)nn2)cc1 | 4480 nM |  | 95.3% | 1200 nM | 1430 nM |  | 
